The source of these data is ChEMBL document CHEMBL1138320, “Discovery of potent & selective inhibitors of activated thrombin-activatable fibrinolysis inhibitor for the treatment of thrombosis” (J Med Chem, 2007).

The structures appear in SMILES notation.

One data set deals with T1, Carboxypeptidase B2 (Homo sapiens, UniProt Q96IY4).
T1 sequence (Q96IY4 whole entry): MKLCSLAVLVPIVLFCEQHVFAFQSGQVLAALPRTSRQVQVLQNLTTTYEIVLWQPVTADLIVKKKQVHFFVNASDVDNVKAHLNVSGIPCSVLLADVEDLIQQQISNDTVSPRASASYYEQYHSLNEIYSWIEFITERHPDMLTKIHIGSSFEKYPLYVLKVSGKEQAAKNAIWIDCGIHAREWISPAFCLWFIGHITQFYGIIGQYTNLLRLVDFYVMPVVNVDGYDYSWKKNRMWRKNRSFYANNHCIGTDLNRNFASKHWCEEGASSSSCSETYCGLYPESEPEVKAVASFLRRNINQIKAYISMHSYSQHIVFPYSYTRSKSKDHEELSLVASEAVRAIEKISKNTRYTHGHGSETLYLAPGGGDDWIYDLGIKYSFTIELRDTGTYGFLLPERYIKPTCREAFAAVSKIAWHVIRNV
Briefly: Inhibition of human TAFIa.

Data set [1] addresses T2, Carboxypeptidase N catalytic chain (Homo sapiens, UniProt P15169).
T2 sequence (P15169 whole entry): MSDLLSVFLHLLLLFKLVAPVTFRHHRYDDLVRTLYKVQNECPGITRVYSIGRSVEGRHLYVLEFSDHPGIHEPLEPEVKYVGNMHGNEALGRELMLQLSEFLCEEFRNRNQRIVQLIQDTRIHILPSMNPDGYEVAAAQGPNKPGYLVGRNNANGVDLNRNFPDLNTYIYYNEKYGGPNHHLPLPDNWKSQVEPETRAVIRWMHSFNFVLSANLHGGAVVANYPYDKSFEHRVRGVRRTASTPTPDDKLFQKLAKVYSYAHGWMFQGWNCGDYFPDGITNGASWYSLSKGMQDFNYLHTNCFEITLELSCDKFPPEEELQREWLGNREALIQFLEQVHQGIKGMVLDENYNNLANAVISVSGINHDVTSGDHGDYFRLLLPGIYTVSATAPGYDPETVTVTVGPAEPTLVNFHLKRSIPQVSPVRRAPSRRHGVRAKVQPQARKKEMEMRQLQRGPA
Kind of data set: Inhibition of human plasma carboxypeptidase N. Type of data set: cell-free.

The target of another data set is T3, Carboxypeptidase B (Sus scrofa, UniProt P09955).
T3 sequence (P09955 whole entry): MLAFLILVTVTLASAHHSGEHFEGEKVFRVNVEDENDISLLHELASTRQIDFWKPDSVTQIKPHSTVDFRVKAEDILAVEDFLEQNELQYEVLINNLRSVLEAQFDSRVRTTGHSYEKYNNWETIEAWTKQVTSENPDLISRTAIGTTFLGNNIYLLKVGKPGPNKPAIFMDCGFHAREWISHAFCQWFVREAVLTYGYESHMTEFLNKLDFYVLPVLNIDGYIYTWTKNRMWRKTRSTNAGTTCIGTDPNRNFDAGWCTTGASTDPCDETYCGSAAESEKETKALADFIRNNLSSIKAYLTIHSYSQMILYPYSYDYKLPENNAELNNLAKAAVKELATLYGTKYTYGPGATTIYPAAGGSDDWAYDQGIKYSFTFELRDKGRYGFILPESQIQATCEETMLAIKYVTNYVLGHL
Briefly: Inhibition of porcine pancreatic carboxypeptidase B.

Data set [2] can be described thus: Selectivity for bovine pancreatic carboxypeptidase A over porcine pancreatic carboxypeptidase B.
A short description of data set [3]: Bioavailability in dog at 1 mg/kg, po. It is filed as ADME, organism-based, Canis lupus familiaris. Conditions: in vivo. The gist of the method:
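Oral dosing at 1 mg/kg in dog for pharmacokinetic studies. Oral bioavailability was derived relative to iv dosing.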

Data set [4] in a line: Plasma clearance in dog at 0.6 mg/kg, iv. Type of data set: ADME, organism-based, Canis lupus familiaris. Set-up: dose 0.6 mg/kg, route intravenous. The method, boiled down: (§1)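 Single iv bolus of 0.6 mg/kg given to a dog. Total plasma clearance, volume of distribution and terminal elimination half-life were derived from the plasma pharmacokinetics.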
The nature of data set [5]: Hydrophilicity, log D of the compound. Type of data set: physicochemical. The settings on record: octanol/water.
Data set [6] can be described thus: Volume of distribution in dog at 0.6 mg/kg, iv. It is filed as ADME, organism-based, Canis lupus familiaris. On the set-up: dose 0.6 mg/kg, route intravenous. The settings on record: in vivo, read-out: Vdss. The method, boiled down: as §1
The nature of data set [7]: Renal elimination in dog at 0.6 mg/kg, iv by urinary excretion studies. The settings on record: urine, read-out: Activity. It is filed as ADME, organism-based, Canis lupus familiaris. On the set-up: dose 0.6 mg/kg, route intravenous. The method, boiled down:
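Urinary excretion study in a dog after an iv dose. Unchanged drug recovered in the urine was quantified as a percentage of the dose.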

Data set [8] in a line: Oral bioavailability in human. Type of data set: ADME, organism-based. Conditions: in vivo. The method, boiled down: (§2)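 Human pharmacokinetics after iv and oral dosing. Oral bioavailability and Tmax were determined, including with and without co-administration with food.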
Data set [9] can be described thus: Tmax in human. It is filed as ADME, organism-based. The settings on record: in vivo. The method, boiled down: as §2
Data set [10] concerns Oryctolagus cuniculus. Briefly: Antithrombotic efficacy in anesthetized rabbit assessed as inhibition of thrombus formation at 800 nM relative to control. It is filed as functional. The method, boiled down: (§3)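 Anesthetized rabbits given compound by iv infusion to reach projected free plasma levels of about 8, 80 or 800 nM. Thrombus weight (thrombus formation) was compared with vehicle-treated animals. t-PA at 10 µg/kg/min served as comparator. Group sizes were n = 3–6, with vehicle n = 5–13.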

The nature of data set [11]: Terminal elimination in dog at 0.6 mg/kg, iv. Set-up: dose 0.6 mg/kg, route intravenous. The settings on record: in vivo. Type of data set: ADME, organism-based, Canis lupus familiaris. The method, boiled down:
as §1

Data set [12] can be described thus: Bioavailability in rat. It is filed as ADME, organism-based. Conditions: in vivo.
Data set [13] relates to Oryctolagus cuniculus. Briefly: Inhibition of thrombus weight in iv dosed anesthetized rabbit at 80 nM relative to control. It is filed as functional. The gist of the method:
as §3

Regarding `Cn1cnc(C[C@H](NCCN)C(=O)O)c1`, at Carboxypeptidase B2, affinity was put at a Ki of 235 nM.

On Carboxypeptidase B2, `CCn1cnc(C[C@H](NCCN)C(=O)O)c1` yielded a Ki of 250 nM.

With `NCCN[C@@H](Cc1c[nH]cn1)C(=O)O`, the Ki in data set [1] was more than 10000 nM.

The compound `CC(C)Cn1cnc(C[C@H](NCCN)C(=O)O)c1` had a Ki on Carboxypeptidase B2 of 100 nM.

For the compound `NCCN[C@@H](Cc1cn(Cc2ccccc2)cn1)C(=O)O`, the Ki on Carboxypeptidase B2 is 269 nM.

Compound `CCCn1cnc(C[C@H](NCCN)C(=O)O)c1` gave a Ki on Carboxypeptidase B2 of 84 nM.

`CCCCn1cnc(C[C@H](NCCN)C(=O)O)c1` came in with a Ki on Carboxypeptidase B2 of 70 nM.

For the compound `CCCn1cnc(C[C@@H](CCCN)C(=O)O)c1`, the Ki at Carboxypeptidase B2 is more than 700 nM.

`NCCN[C@@H](Cc1cn(CCc2ccccc2)cn1)C(=O)O` registered a Ki on Carboxypeptidase B2 of 140 nM.

With `NCCN[C@@H](Cc1cn(CC2CCC2)cn1)C(=O)O`, on Carboxypeptidase B2, the affinity, expressed as Ki, was 124 nM.

Regarding `NCCN[C@H](Cc1c[nH]cn1)C(=O)O`, the Ki on Carboxypeptidase B2 was 17000 nM.

As to `CCCCCn1cnc(C[C@H](NCCN)C(=O)O)c1`, on Carboxypeptidase B2, the Ki was 160 nM.

Compound `CC(C)n1cnc(C[C@H](NCCN)C(=O)O)c1` registered a Ki on Carboxypeptidase B2 of 430 nM.

For `NCCN[C@@H](Cc1cn(CCCO)cn1)C(=O)O`, the Ki on Carboxypeptidase B2 amounted to 111 nM.

Consider `NC(N)=NCCCC(CS)C(=O)O` (racemic), for which the Ki on Carboxypeptidase B is 0.42 nM; in data set [1], 2 nM; at Carboxypeptidase B2 it was 4 nM.

The compound `NCCCC(CS)C(=O)O` (racemic) came in with a Ki at Carboxypeptidase B2 of 300 nM.

At Carboxypeptidase B2, `NCCCC(Cc1c[nH]cn1)C(=O)O` (racemic) gave a Ki of 140 nM.

As for `CCCn1cnc(CC(CCCN)C(=O)O)c1` (racemic), affinity on Carboxypeptidase B2 was put at a Ki of 46 nM.

`O=C(O)C(CS)Cc1ccccc1` (racemic): in [2], the Selectivity ratio is more than 10000.

For the compound `CCCn1cnc(C[C@H](CCCN)C(=O)O)c1` [UK-396,082], the bioavailability amounted to 42% in [3], 23% in data set [8] and 20% in data set [12]. Further, in [4], the clearance turned out to be 3.1 mL/min/kg. In data set [5], the logD was -2.8. Moreover, the Vd in data set [6] is 0.35 L/kg. Further, in [7], the dose excreted came out at 96%. Besides, the Tmax in [9] turned out to be 4 h. Moreover, the results for the Inhibition in the data set with Oryctolagus cuniculus [10] and with Oryctolagus cuniculus [13] were 36% and 37%, respectively. Further, the half-life in data set [11] is 1.4 h. At Carboxypeptidase B2, this compound showed a Ki of 10 nM.

For orientation: Ki means the dissociation constant of the complex between target and ligand, obtained from inhibition or displacement. What is called bioavailability is the share of a dose that reaches the circulation, judged against a reference dose that is usually intravenous. Read a high bioavailability as much systemic uptake. What is called clearance is a measure of how efficiently the substance is removed, as volume per time. The low end stands for inefficient removal, the high end for efficient removal. What is called logD is lipophilicity at a set pH, counting ionised and neutral species. Low values mean lower lipophilicity, high ones higher lipophilicity. The term Tmax denotes the time at which the peak concentration occurs. Broadly, the Inhibition is the change of the read-out against control, counted positive when it falls. The half-life is how long it takes for the measured level to halve.
